Only some compounds are listed: those with a hit (about 3.5% of all), similar ones and a draw of the others.
pPAFAH FP inh: inhibitors of human plasma PAF acetylhydrolase (pPAFAH); Q13093; AID 463082; inhibition, % at 3.39 µM; 330,000 tested, 1.5% active; recombinant pPAFAH, FP-rhodamine probe fluorescence polarization;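 active means inhibition above the mean inhibition across the screen plus 3 SD, cut at about 25% in these data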;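 further: inhibitors block binding of the rhodamine activity-based probe so polarization drops; 0% = enzyme with DMSO and 100% = wells lacking pPAFAH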
PAFAH2 FP inh: PAFAH2 (human) inhibition; recombinant PAFAH2, FP-rhodamine activity probe, fluorescence polarization; inhibition, % at 3.39 µM; 340,000 tested, 0.99% active;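 active means inhibition above the mean over all tested compounds plus 3 SD, cut at about 30% in these data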;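 further: inhibitors block probe labeling of enzyme so polarization drops; 0% = enzyme with DMSO and 100% = wells lacking PAFAH2 protein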
PAFAH1B3 inh: PAFAH1B3 (human) inhibition. Q15102. recombinant PAFAH1B3, FP-rhodamine probe, fluorescence polarization. inhibition, % at 3.39 µM. 340,000 tested, 0.28% active. AID 492972;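 active means inhibition above the screen-wide average of all tested compounds plus 3 SD, cut at about 25% in these data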;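 further: 0% = enzyme with DMSO only and 100% = wells lacking PAFAH1B3 protein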
Target sequence (Q15102 whole entry, looked up): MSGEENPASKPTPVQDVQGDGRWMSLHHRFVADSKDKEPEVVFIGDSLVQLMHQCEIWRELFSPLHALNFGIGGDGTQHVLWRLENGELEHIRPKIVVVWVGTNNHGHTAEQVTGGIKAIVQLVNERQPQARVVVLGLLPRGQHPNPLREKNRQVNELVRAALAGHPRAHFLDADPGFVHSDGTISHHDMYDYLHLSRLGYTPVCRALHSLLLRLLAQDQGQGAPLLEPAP
Apaf1 inhib: human Apaf-1 inhibition; O14727; reconstituted apoptosome caspase-3 activity, DEVD-Rh110 fluorescence; inhibition, % at 20 µM; 330,000 tested, 0.71% active; active means inhibition of at least 40% at 20 µM;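 further: plate controls were DMSO wells for no effect and DEVD-CHO caspase inhibitor wells for full effect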
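System – cell-free apoptosome with Apaf-1, procaspase-3 and caspase-9 · Buffer or medium – pH 7.5 Hepes buffer with CHAPS, BSA, DTT · Also added – cytochrome c with DEVD-Rh110 · Times – 30 min compound preincubation, 50 min activation, room temperature · Technique – Rh110 fluorescence intensity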
PREPL inhibitor: inhibitors of human prolyl oligopeptidase-like enzyme PREPL; Q4J6C6; recombinant PREPL, fluorescence polarization activity-based probe; inhibition, % at 5.96 µM; 320,000 tested, 0.68% active; AID 2751; in the data active means inhibition above about 43%;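 further: 0% = enzyme with DMSO and 100% = wells lacking enzyme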
PAFAH1B2 inh: blocks human PAF acetylhydrolase 1b catalytic subunit 2 | P68402 | recombinant PAFAH1B2, FP-rhodamine activity probe, fluorescence polarization | inhibition, % at 3.39 µM | 340,000 tested, 1.2% active | AID 492953;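 active means inhibition above the mean of all tested compounds plus 3 SD, cut at about 24% in these data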;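 further: 0% = enzyme with DMSO and 100% = wells lacking PAFAH1B2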
Target sequence (P68402 whole entry, looked up): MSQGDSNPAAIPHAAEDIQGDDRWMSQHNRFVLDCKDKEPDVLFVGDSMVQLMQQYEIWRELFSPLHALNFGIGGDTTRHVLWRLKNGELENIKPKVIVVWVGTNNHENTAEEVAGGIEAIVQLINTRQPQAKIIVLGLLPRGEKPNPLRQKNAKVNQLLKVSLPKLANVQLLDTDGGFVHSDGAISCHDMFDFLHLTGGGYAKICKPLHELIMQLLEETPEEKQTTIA
An asterisk follows results filed as active; nt = no result shown.

SMILES | pPAFAH FP inh | PAFAH2 FP inh | PAFAH1B3 inh | Apaf1 inhib | PREPL inhibitor | PAFAH1B2 inh
O=C1[C@H](Cc2ccccc2)NCC=CC[C@H](c2ccc(Cl)cc2)N1Cc1ccccc1 | nt | -5 | 2 | nt | nt | 27*
Cc1ccc(S(=O)(=O)N(C)C)cc1NC(=O)COC(=O)/C=C/c1cnc2ccccc2n1 | 3 | 4 | 2 | 16 | 8 | 1
O=C(Nc1ccc(S(=O)(=O)Nc2nccs2)cc1)c1cc(-c2ccccc2Cl)nc2ccccc12 | 25* | -2 | 10 | 25 | 11 | 3
COc1ccccc1NS(=O)(=O)c1ccc(NC(=O)c2ccncc2)cc1 | 2 | 7 | 3 | 0 | -2 | 3
NC1=NC(=O)/C(=C/c2cn(CCC(=O)O)nc2-c2ccc(Cl)cc2)S1 | 1 | 5 | 6 | nt | 10 | 50*
CCCc1nc(SCc2ccc(OCC)cc2)n[nH]1 | 0 | 5 | 8 | 1 | 4 | 3
COCCNc1nc(SCc2ccccc2)nc2sc3c(c12)CCC3 | 16 | 1 | -2 | 13 | 23 | 4
COc1cc(/C=C2\CCCc3c2nc2ccccc2c3C(=O)O)cc([N+](=O)[O-])c1O | 32* | 25 | 16 | -3 | 8 | 1
CC(C)Cn1c(N)c(C(=O)COC(=O)C2Cc3ccccc3CN2S(C)(=O)=O)c(=O)n(C)c1=O (centres undefined) | 4 | 11 | -4 | -2 | 8 | 12
Cc1n[nH]c(=O)c2c(NC(=O)COC(=O)/C=C/c3cccc(C(F)(F)F)c3)oc(C)c12 | -1 | 3 | 4 | 6 | 10 | 5
O=C(COC(=O)c1ccccc1Cl)NC1CCCCCC1 | 31* | 79* | 6 | 8 | 23 | 5
COc1ccccc1C(CNC(=O)c1cccc(S(=O)(=O)Nc2ccc(C)cc2)c1)N1CCCC1 (centres undefined) | 31* | 2 | 4 | 21 | 0 | 2
Cc1nc2ccccc2n1CCOc1ccc([N+](=O)[O-])cc1 | 30* | -3 | 8 | 5 | -1 | 6
CCCCn1ccnc1C(=O)c1ccc(S(=O)(=O)N2CCCC2)cc1 | 5 | 2 | 1 | -15 | 5 | 0
COCCNC(=O)c1cc(S(=O)(=O)N(C)c2ccccc2OC)ccc1C | 3 | -3 | 4 | -12 | -5 | 5
O=[N+]([O-])c1ccc(Nc2ccccc2)c2nonc12 | 11 | -2 | 14 | 12 | 17 | 6
Cc1cccc(NC(=S)N(Cc2ccc(Br)cc2)Cc2ccc(C(=O)O)cc2)c1 | 4 | -3 | -7 | 6 | 2 | 3
NNC(=O)c1cc(O)c(O)c(O)c1 | 30* | 2 | 10 | 1 | 7 | 7
Brc1ccc(-c2ncc3ccccn23)cc1 | 11 | -2 | 7 | -14 | -46 | 4
CC(C)c1[nH]nc2c1C(c1ccc(OC(=O)c3ccco3)cc1)C(C#N)=C(N)O2 (centres undefined) | 4 | 0 | 8 | 6 | 60* | 12
O=C(CSc1ncccc1C(=O)O)NC1CCCCC1 | 4 | 0 | -5 | -11 | -3 | 4
Cc1ccccc1OCCC(=O)OCC(=O)NC1CCS(=O)(=O)C1 (centres undefined) | 2 | -2 | 16 | -9 | 1 | 1
N#C/C(=C\c1cccnc1)C(=O)Nc1ccccc1[N+](=O)[O-] | 26* | -3 | 11 | 6 | 23 | 13
COc1cccc(COC(=O)C2CC(=O)N(Cc3ccc(C)cc3)C2)c1OC (centres undefined) | 19 | 3 | 5 | 15 | -3 | 3
N#Cc1ccsc1NC(=O)CSc1nnc(-c2ccccc2)o1 | 34* | 7 | 2 | 2 | -3 | 0
Brc1ccc(CSc2ccc3nnc(-c4ccccn4)n3n2)cc1 | 9 | 3 | 3 | 2 | 45* | 0
Cc1ccccc1NS(=O)(=O)c1ccc(C(=O)N2CCCCCC2)cc1 | 25* | 13 | -3 | 8 | 15 | -1
COc1ccc(NC(=O)COC(=O)Cc2ccsc2)c(OC)c1 | 30* | 7 | 9 | -7 | 2 | -2
COc1ccccc1NS(=O)(=O)c1cccc(C(=O)NCC(c2ccco2)N2CCCC2)c1 (centres undefined) | -4 | -5 | 12 | 20 | -1 | 3

Compound activity as filed in PubChem BioAssay.
